The source made the active and inactive calls. No cut-off for these calls is given here.
How the values were obtained:
Hepatitis B virus = experiment: Inhibition of cytoplasmic HBV DNA synthesis in HepG2.2.15 cells after 8 days; format: functional, organism-based; conditions: for IC50: HepG2.2.15, 192 h
Summary of the method: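 Confluent HepG2.2.15 cultures were treated with various doses. A 50 µL supernatant sample was added to extraction buffer, boiled for 10 min and centrifuged for 5 min, and aliquots were run in fluorescent PCR with HBV-specific primers and probe. IC50 was taken as the concentration giving 50% inhibition of cytoplasmic HBV DNA synthesis.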

[1] = Selectivity index, ratio of CC50 for HepG2.2.15 cells to IC50 for HBV; format: functional
Summary of the method: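 The index was calculated as CC50 divided by IC50. CC50 came from an 8-day MTT assay in HepG2.2.15 cells, and IC50 from fluorescent-PCR quantification of HBV DNA after treatment of confluent HepG2.2.15 cultures.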

SMILES	IC50 (Hepatitis B virus)	Ratio CC50/IC50 [1]	Activity (Hepatitis B virus)
Cc1ccc(S(=O)(=O)Nc2ccc3c(c2)nc(N)n3S(=O)(=O)C(C)C)cc1	16000 nM	9	
CC(C)S(=O)(=O)n1c(N)nc2cc(NC(=O)c3ccccc3)ccc21	2000 nM	>250	
CC(C)S(=O)(=O)n1c(N)nc2ccc(NS(=O)(=O)c3ccccc3)cc21	1500 nM	41	
CC(C)S(=O)(=O)n1c(N)nc2ccc(NC(=O)c3ccccc3Cl)cc21	820 nM	107	
Cc1ccc(S(=O)(=O)Nc2ccc3nc(N)n(S(=O)(=O)C(C)C)c3c2)cc1	4800 nM	17	
Nc1ccn([C@@H]2CS[C@H](CO)O2)c(=O)n1 [LAMIVUDINE]		>2632	
Cc1ccc(C(=O)Nc2ccc3nc(N)n(S(=O)(=O)C(C)C)c3c2)cc1	4200 nM	>119	
CC(C)S(=O)(=O)n1c(N)nc2ccc(NC(=O)c3c(F)cccc3F)cc21	700 nM	274	
COc1cccc(CN(Cc2cccc(OC)c2)c2ccc3nc(N)n(S(=O)(=O)C(C)C)c3c2)c1	700 nM	123	
Nc1ncnc2c1ncn2CCOCP(=O)(O)O [ADEFOVIR]	1700 nM	34	
CC(C)S(=O)(=O)n1c(N)nc2ccc(NS(=O)(=O)c3cccc([N+](=O)[O-])c3)cc21	10500 nM	5	
CC(C)S(=O)(=O)n1c(N)nc2ccc(NC(=O)c3ccccc3F)cc21	940 nM	51	
CC(C)S(=O)(=O)n1c(N)nc2ccc(NCc3ccccc3)cc21			inactive
CC(C)S(=O)(=O)n1c(N)nc2cc(NC(=O)c3ccc(F)cc3)ccc21	3700 nM	9	
CC(C)S(=O)(=O)n1c(N)nc2ccc(NC(=O)c3ccc(F)cc3)cc21	1200 nM	56	
CC(C)S(=O)(=O)n1c(N)nc2ccc(NC(=O)c3ccccc3)cc21	33700 nM	>15	

From ChEMBL document CHEMBL1139980, “Identification of 1-isopropylsulfonyl-2-amine benzimidazoles as a new class of inhibitors of hepatitis B virus” (Eur J Med Chem, 2007)
